Screening results from PubChem BioAssay.
Lmaj promast: Leishmania major promastigote growth inhibition, primary screen; Leishmania major promastigotes, resazurin fluorescence viability; 9% of 200,000 active; inhibition, % at 10 µM; in the data active means inhibition above about 50%;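 further: promastigotes grown with compound for 44 hours at 28 °C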
Diaph act CS: compounds boosting diaphorase resazurin reduction – biochemical, uHTS, resorufin fluorescence, counter-screen for diaphorase-coupled primary assays, primary screen; activation factor at 20 µM; 0.005% of 190,000 active; AID 1229, 2008; Diaphorase/resazurin coupled assay, 16 min; active compounds read high; 1 = vehicle wells, 0 = NADH-free wells;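 active means diaphorase activity raised at least twofold by the compound at 20 µM; inactive means activation factor below 2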
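Assay system: bacterial diaphorase enzyme (C. kluyveri) / Input: enzyme 0.07 U/mL final / Medium: 50 mM HEPES pH 7.4 with 4.542 mM MgCl2, 0.005% Tween 20 / Doses: single compound dose of 20 µM, 1% DMSO final / Incubation: 16 min enzyme reaction, ambient temperature / Signal: fluorescence, excitation 544 nm and emission 590 nm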
Cl transport mod: KCC2 cotransporter modulators, thallium flux, primary screen, cell-based, HEK293 KCC2, FluoZin-2 fluorescence, MLSMR | KCC2 cells, thallium flux FluoZin-2 fluorescence | B-score of Tl+ flux slope (higher = more flux/activation; lower = inhibition) at 10 µM | 2.2% of 190,000 active;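 active means thallium flux slope and its plate-corrected score both differing from the plate sample mean at a set confidence after two filtering rounds, in either direction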;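 further: slope of fluorescence scaled to starting intensity during 10 to 20 s after thallium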
ROMK primary: ROMK potassium channel modulators, primary screen, cell-based, thallium flux, MLSMR library; 2% of 130,000 active; ATP-sensitive inward rectifier potassium channel 1 (Homo sapiens), P48048; Tet-inducible ROMK, thallium flux fluorescence; actives lie on both sides; AID 1918, 2009; B-score at 10 µM;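 active means signal ratio slope over the read window, or its plate-corrected B-score, at least 3 SD from the plate mean, either direction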;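 further: B-score of the F/F0 ratio slope over 7 to 12 s after thallium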
Target sequence (P48048 whole entry, looked up): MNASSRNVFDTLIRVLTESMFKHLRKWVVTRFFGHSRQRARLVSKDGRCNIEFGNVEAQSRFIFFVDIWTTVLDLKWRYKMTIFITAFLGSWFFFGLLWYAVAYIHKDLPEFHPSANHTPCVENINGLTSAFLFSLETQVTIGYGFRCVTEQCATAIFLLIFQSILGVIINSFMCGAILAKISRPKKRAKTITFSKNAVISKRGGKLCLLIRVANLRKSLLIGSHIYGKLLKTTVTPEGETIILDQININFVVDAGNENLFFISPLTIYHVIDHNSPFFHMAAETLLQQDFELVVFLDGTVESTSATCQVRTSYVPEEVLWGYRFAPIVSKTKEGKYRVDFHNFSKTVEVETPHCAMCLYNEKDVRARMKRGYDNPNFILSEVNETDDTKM
WT yeast gro inh: growth inhibition of WT strain, primary screen, mitochondrial fusion inhibitor project, WT and mutant strains, chemical genetic | mitochondrial fusion phenotypic screen | AID 1362, 2008 | inhibition, % at 10 µM | 2.1% of 190,000 active; in the data active means inhibition above about 58%; tested in S. cerevisiae
Diaphorase inh: diaphorase inhibitors and chemical oxidizers, primary screen, counter-screen for diaphorase-coupled primary assays, biochemical, uHTS, resorufin fluorescence. diaphorase resazurin-to-resorufin fluorescence, NADH, 16 min; bacterial (C. kluyveri) enzyme, not human. inhibition, % at 20 µM. 0.69% of 190,000 active. AID 1217, 2008;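 active means primary screen inhibition at 20 µM above a set limit, cut at about 50% in these data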;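 further: plate controls were DMSO with full reaction for no effect and wells lacking NADH for full effect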
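Test system: bacterial diaphorase enzyme (C. kluyveri); Quantity: 0.14 U/mL diaphorase, enzyme working solution; Times: reaction incubation of 16 min at room temperature; Measured by: fluorescence of resorufin formed from resazurin, Ex 544/Em 590 nm; Benchmarks: positive control minus NADH, DMSO neutral control.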
The depositor's hits bear a star; . = no result shown. Sampled rows, rich in hits. Any-hit rate of the full collection: about 12%.

SMILES	Lmaj promast	Diaph act CS	Cl transport mod	ROMK primary	WT yeast gro inh	Diaphorase inh
COC(=O)c1ccccc1NC(=O)N1CCN(C/C=C/c2ccccc2)CC1	22.6	0.8	.	.	47.6	15.6
O=C(CNC(=O)c1ccc(F)cc1)N/N=C/c1cc(Br)ccc1OCc1ccccc1	95.7*	0.8	-0.907	0.0901	16.8	22.1
COc1cc(/C=C2\C(=O)NN(c3ccccc3)C2=O)cc([N+](=O)[O-])c1O	-7.9	0.7	.	2.66	-5.1	29.9
CCN1C(=O)C(CC(=O)Nc2ccc(OC)cc2)N(Cc2cccnc2)C1=S (stereo not given)	-3.5	0.8	-0.507	.	.	18.0
CC1=CC(C)(C)NC(=S)N1c1ccc(C)cc1	-1.6	0.9	-0.567	-0.512	-12.6	9.4
Cn1c(C(=O)NCc2cccnc2)cc2sc(Cl)cc21	81.0*	0.9	-0.184	.	-10.2	13.0
Cc1cc(C(=O)N/N=C/c2c(C)nn(-c3ccccc3)c2C)n[nH]1	.	.	0.422	.	.	.
CCOc1cc(/C=C2\C(=O)N(c3nc(-c4ccc(Br)cc4)cs3)N=C2c2ccccc2)ccc1O	100.2*	0.8	.	0.964	0.8	20.4
O=C(Oc1c(CN2CCOCC2)cc(Cl)c2cccnc12)c1ccccc1	100.3*	0.7	-0.521	2.53	-4.6	29.9
Cc1ccc(S(=O)(=O)N(C)C)cc1NC(=O)CSc1ncc(C(F)(F)F)cc1Cl	61.4*	0.9	-0.36	0.102	7.3	6.7
Cc1ccc(-c2ccc(/C=N/n3cnnc3)o2)cc1	.	.	-1.93	.	.	.
COc1ccc2c(c1)/C(=N/OC(=O)c1cccs1)CCC2	3.5	0.9	1.65	0.544	70.8*	9.9
CC(C)(C)Nc1nc(SCc2ccccc2)nc(N2CCOCC2)n1	30.4	0.8	2.35	.	65.9*	18.1
Oc1c(C(c2ccccn2)N2CCCCC2)cc(Cl)c2cccnc12 (stereo not given)	74.4*	0.5	-0.985	-1.67	7.2	46.4
Cc1ccc(-c2nn3c(C)nnc3c3ccccc23)cc1S(=O)(=O)NC(C)c1ccccc1 (stereo not given)	99.4*	0.8	-0.262	.	-0.6	20.0
COc1ccc(CCC(=O)Nc2c(C)n(C)n(-c3ccccc3)c2=O)cc1	0.7	0.9	1.62	-0.839	-1.2	11.6
CNC(=S)N1CCn2cccc2C1c1ccc(F)cc1 (stereo not given)	-5.1	1.1	-0.221	.	-13.0	-9.1
CCOC(=O)C1(CC2CCCCO2)CCN(C(=O)Nc2ccccc2)CC1 (stereo not given)	15.6	1.1	-0.733	.	9.5	-11.0
C/C(=N\N1C(=O)c2ccccc2NC1c1ccccc1)c1ccccc1O (stereo not given)	-7.1	1	-1.11	0.325	-6.5	0.4
CCOC(=O)C1=C(C)NC(=S)NC1c1ccc(-c2ccc(Cl)cc2)o1 (stereo not given)	62.6*	0.9	1.09	.	65.6*	12.0
Cc1ccc(NC(=O)c2ccc(OCc3c(C)noc3C)cc2)cc1	.	.	0.00428	.	.	.
O=C1NC(=O)/C(=C\c2ccccc2OCc2cccc([N+](=O)[O-])c2)N1	56.9*	0.9	-0.466	.	-4.9	11.3
CCCCNc1nc2ccccc2[nH]1	24.9	1.1	.	.	.	-5.0
O=Cc1ccccc1OCCOc1ccccc1C=O	71.8*	1	-1.76	.	-10.4	-0.6
CCOc1ccc(NC(=S)NC(C)CCc2ccccc2)cc1 (stereo not given)	0.3	0.9	-2.33	0.186	61.1*	14.1
SMILES	Lmaj promast	Diaph act CS	Cl transport mod	ROMK primary	WT yeast gro inh	Diaphorase inh
CC(=O)Nc1ccc(C(=O)Nc2nc(-c3ccccn3)cs2)cc1	64.4*	1.1	0.0451	1.47	7.2	-9.9
CCCNC1=C(N(C(C)=O)c2cccc(F)c2)C(=O)c2ccccc2C1=O	99.4*	0.7	-0.22	.	52.9	34.4
CCOC(=O)C(C(=O)Nc1ccccn1)C1CCCCC1 (stereo not given)	-5.8	0.9	0.0848	.	23.7	5.4
CCCCOc1ccc(/C(O)=C2/C(=O)C(=O)N(Cc3cccnc3)C2c2ccncc2)c(C)c1 (stereo not given)	-9.3	0.9	-0.0207	1.38	-10.9	9.6
Cc1cc(C)c(NC(=O)c2ccc(CN3CCc4ccccc4C3)cc2)c(C)c1	73.5*	0.9	0.1	-0.475	-17.4	11.8
CCOC(=O)c1cc(C)sc1NC(=O)CCC(=O)O	-5.1	1	.	.	6.5	4.4
COc1ccc(N2CCN(C(=O)CSc3nnc(NC(=O)C4CCC4)s3)CC2)cc1	-1.9	0.8	0.193	.	-25.3	20.5
COc1cc2c(C(=O)NCc3ccc(C)o3)cn(CC(C)C)c(=O)c2cc1OC	0.1	0.8	.	0.595	74.5*	16.4
CCOC(=O)c1[nH]ncc1CN1CCCC(C(=O)c2ccc(C(C)(C)C)cc2)C1 (stereo not given)	73.8*	0.8	-1.95	-0.944	20.2	15.4
CCOc1ccc(-c2nc3scc(-c4cccs4)c3c(=O)[nH]2)cc1	-3.9	0.9	0.295	-0.282	1.9	8.8
CC(=O)c1sc(-c2ccc(F)cc2F)nc1C	.	.	-1.51	.	.	.
CCOc1nnnc2c1sc1nc(N3CCOCC3)c3c(c12)CC(C)(C)OC3	1.0	.	-0.356	-0.0602	.	.
CC(C)(C)NC(=O)c1ccc2c(c1)C1C3CCC(C3)C1C(c1ccccc1)N2 (stereo not given)	42.8	0.8	0.24	.	46.6	17.5
O=c1c(Cl)c(N2CCN(S(=O)(=O)c3ccc(F)cc3)CC2)cnn1-c1cccc(Cl)c1	98.4*	1	.	.	15.2	1.5
Cc1cc(C)c(NC(=O)/C(=C/c2ccco2)c2ccccc2)c(C)c1	59.2*	0.9	-2.32	-0.224	6.8	7.9
CCn1c(=N)n(CC(=O)c2ccc(OC)cc2)c2ccccc21	94.5*	0.9	0.0199	.	11.5	12.4
COC(=O)N/N=C/C1=CCC2CC1C2(C)C (stereo not given)	58.1*	0.9	0.0545	-0.839	22.4	14.1
COc1cc(C(=O)NCCC(C)C)ccc1OCc1ccc(Cl)cc1Cl	97.1*	0.9	0.0341	.	21.9	12.6
CCN1C(=O)/C(=C/c2ccc(N3CCCC3)cc2)NC1=S	41.7	0.8	4.11	-0.555	35.9	15.3
NC(=O)c1nn(-c2ccc(Cl)cc2Cl)c(=O)cc1O	-12.8	0.9	.	1.75	2.5	12.2
CCn1nnc(-c2ccccc2NS(=O)(=O)c2ccc(S(=O)(=O)N(C)C3CCCCC3)cc2)n1	11.4	0.9	0.0905	-0.859	11.9	11.3
